Legend:
COLO 205 = assay: Cytotoxicity against human COLO205 cells after 48 hrs by SRB assay; type: functional; conditions: COLO 205, 48 h
Raji [1] = assay: Inhibition of TPA-induced EBV-early antigen activation in human Raji cells at 500 molar ratio relative to TPA; type: cell-based; design: scale not given: the % may be the effect or the level left; conditions: human gammaherpesvirus 4
RXF 393 = assay: Cytotoxicity against human […] cells after 48 hrs by SRB assay; type: functional; conditions: RXF 393, 48 h
NCI-H226 = assay: Cytotoxicity against human NCI-H226 cells after 48 hrs by SRB assay; type: functional; conditions: NCI-H226, 48 h
[2] = Cytotoxicity against human Raji cells assessed as cell viability at 1000 molar ratio; type: cell-based; conditions: read-out: Activity
How it was run: (§1)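 Raji cells were treated with 32 pmol TPA to induce EBV early antigen activation. The test agent was added at 10, 100, 500 or 1000 mol ratio relative to TPA, and Raji cell viability was measured alongside EA activation.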

CAKI-1 = assay: Cytotoxicity against human Caki-1 cells after 48 hrs by SRB assay; type: functional; conditions: CAKI-1, 48 h
NCI/ADR-RES = assay: Cytotoxicity against human NCI/ADR-RES cells after 48 hrs by SRB assay; type: functional
HOP-62 = assay: Cytotoxicity against human HOP-62 cells after 48 hrs by SRB assay; type: functional; conditions: HOP-62, 48 h
MCF7 = assay: Cytotoxicity against human MCF7 cells after 48 hrs by SRB assay; type: functional; conditions: MCF7, 48 h
HL-60 = assay: Cytotoxicity against human HL-60 cells after 48 hrs by SRB assay; type: functional; conditions: HL-60, 48 h
786-0 = assay: Cytotoxicity against human 786-0 cells after 48 hrs by SRB assay; type: functional; conditions: 786-0, 48 h
UACC-257 = assay: Cytotoxicity against human UACC-257 cells after 48 hrs by SRB assay; type: functional; conditions: UACC-257, 48 h
How it was run: (§2)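 Tested in the NCI panel of 60 human tumour cell lines covering lung, colon, melanoma, renal, ovarian, breast and leukaemia. At least five concentrations were run in 10-fold dilutions starting from 10^-4 M. Exposure was continuous for 48 h. Growth or viability was estimated by sulforhodamine B protein staining, and GI50 values were reported.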

HOP-92 = assay: Cytotoxicity against human HOP-92 cells after 48 hrs by SRB assay; type: functional; conditions: HOP-92, 48 h
HCC 2998 = assay: Cytotoxicity against human HCC2998 cells after 48 hrs by SRB assay; type: functional; conditions: HCC 2998, 48 h
UO-31 = assay: Cytotoxicity against human UO-31 cells after 48 hrs by SRB assay; type: functional; conditions: UO-31, 48 h; how it was run: as §2
Raji [3] = assay: Inhibition of TPA-induced EBV-early antigen activation in human Raji cells at 1000 molar ratio relative to TPA; type: cell-based; design: scale not given: the % may be the effect or the level left; conditions: human gammaherpesvirus 4
Raji [4] = assay: Inhibition of TPA-induced EBV-early antigen activation in human Raji cells at 100 molar ratio relative to TPA; type: cell-based; design: scale not given: the % may be the effect or the level left; conditions: human gammaherpesvirus 4
SF-295 = assay: Cytotoxicity against human SF-295 cells after 48 hrs by SRB assay; type: functional; conditions: SF-295, 48 h
MOLT-4 = assay: Cytotoxicity against human MOLT-4 cells after 48 hrs by SRB assay; type: functional; conditions: MOLT-4, 48 h
SF-268 = assay: Cytotoxicity against human SF-268 cells after 48 hrs by SRB assay; type: functional; conditions: SF-268, 48 h
UACC-62 = assay: Cytotoxicity against human UACC-62 cells after 48 hrs by SRB assay; type: functional; conditions: UACC-62, 48 h; how it was run: as §2
[5] = Cytotoxicity against human Hs 578T cells after 48 hrs by SRB assay; type: functional
OVCAR-8 = assay: Cytotoxicity against human OVCAR8 cells after 48 hrs by SRB assay; type: functional; conditions: OVCAR-8, 48 h
MDA-MB-435 = assay: Cytotoxicity against human MDA-MB-435 cells after 48 hrs by SRB assay; type: functional; conditions: MDA-MB-435, 48 h
IGROV-1 = assay: Cytotoxicity against human IGROV1 cells after 48 hrs by SRB assay; type: functional; conditions: IGROV-1, 48 h
HCT-15 = assay: Cytotoxicity against human HCT-15 cells after 48 hrs by SRB assay; type: functional; conditions: HCT-15, 48 h
[6] = Cytotoxicity against human Raji cells assessed as cell viability at 10 molar ratio; type: cell-based; conditions: read-out: Activity; how it was run: as §1
T47D = assay: Cytotoxicity against human T47D cells after 48 hrs by SRB assay; type: functional; how it was run: as §2
TK-10 = assay: Cytotoxicity against human TK-10 cells after 48 hrs by SRB assay; type: functional; conditions: TK-10, 48 h; how it was run: as §2
PC-3 = assay: Cytotoxicity against human PC-3 cells after 48 hrs by SRB assay; type: functional; conditions: PC-3, 48 h

CCCCOC(=O)[C@H]1O[C@@H](O[C@H]2CC[C@]3(C)[C@H]4CC=C5[C@@H]6CC(C)(C)CC[C@]6(C(=O)O[C@@H]6O[C@H](CO)[C@@H](O)[C@H](O)[C@H]6O)CC[C@@]5(C)[C@]4(C)CC[C@H]3C2(C)C)[C@H](O)[C@@H](O)[C@@H]1O
GI50 (COLO 205): 1.36 µM
Activity (Raji [1]): 48.1%
GI50 (RXF 393): 1.65 µM
GI50 (NCI-H226): 1.49 µM
viability at 1000 molar ratio [2]: 70%
GI50 (CAKI-1): 17.2 µM
GI50 (NCI/ADR-RES): > 50 µM
GI50 (HOP-62): 2.22 µM
GI50 (MCF7): 1.6 µM
GI50 (HL-60): 1.21 µM
GI50 (786-0): 1.56 µM
GI50 (UACC-257): 4.18 µM
GI50 (HOP-92): 1.04 µM
GI50 (HCC 2998): 0.89 µM
GI50 (UO-31): 12.7 µM
Activity (Raji [3]): 10.1%
Activity (Raji [4]): 70%
GI50 (SF-295): 2.56 µM
GI50 (MOLT-4): 1 µM
GI50 (SF-268): 2.17 µM
GI50 (UACC-62): 0.89 µM
GI50 [5]: 1.62 µM
GI50 (OVCAR-8): 4.28 µM
GI50 (MDA-MB-435): 2.52 µM
GI50 (IGROV-1): 1.7 µM
GI50 (HCT-15): 6.73 µM
viability at 10 molar ratio [6]: > 80%
GI50 (T47D): 1.75 µM
GI50 (TK-10): 1.85 µM
GI50 (PC-3): 1.26 µM
